PubChem BioAssay AID588629 (Broad Institute, 2011)
Records with an inconclusive call do not appear. Active and inactive are the calls of the source.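 The calls were made as follows: active = every test run called active, with signal falling and half-effect dose at or below the top valid dose; inconclusive = test runs give conflicting calls; inactive = all test runs inactive.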

Target: cAMP-dependent protein kinase catalytic subunit alpha (Homo sapiens) (UniProt P17612)
Assay: inhibition of human PKA kinase activity – biochemical, Caliper mobility shift, dry powder samples, set 2, dose response (AID 588629)
Conditions: Recombinant PKA, peptide phosphorylation; for % substrate conversion (lower = inhibition): at 10 µM (top of the series)
Procedure, shortened: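 Test system: recombinant His-tagged human PKA catalytic fragment, purified enzyme; Buffer or medium: MOPS pH 7 with Mg2+; Reagent: fluorescent Peptide 21 at 3 µM plus 12 µM ATP; Timing: 1 h at room temperature; Technique: Capillary electrophoresis separation of peptide and phosphopeptide after EDTA quench.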

Structure (SMILES)	% substrate conversion (lower = inhibition)	IC50 [µM]
COc1ccccc1N=C1NC(=O)/C(=C/c2ccc(F)c(F)c2)S1	inactive	–
COc1cc(/C=C2\SC(=Nc3cccnc3)NC2=O)ccc1O	inactive	–
O=C1NC(=NCc2ccccc2)S/C1=C/c1ccc(O)cc1	inactive	–
O=C(Nc1ccccc1-c1nc2ccccc2[nH]c1=O)c1ccc(F)cc1	inactive	–
COc1cccc(/C=C2\SC(=Nc3ccccc3OC)NC2=O)c1	inactive	–
O=c1[nH]c2ccccc2nc1-c1ccccc1NCc1cccs1	inactive	–
O=C(Nc1ccccc1-c1nc2cc(Cl)c(Cl)cc2[nH]c1=O)c1cccs1	–	4.88
O=C(Nc1ccccc1-c1nc2ccccc2[nH]c1=O)C1CCCCC1	inactive	–
COc1cc(/C=C2\SC(=Nc3ccccc3OC)NC2=O)ccc1O	inactive	–
COc1cc(/C=C2\SC(=NC(C)(C)C)NC2=O)ccc1O	inactive	–
COc1ccccc1N=C1NC(=O)/C(=C/c2cc(Cl)cc(Cl)c2O)S1	inactive	–
COc1ccc(/C=C2\SC(=Nc3ccccc3OC)NC2=O)c(O)c1	inactive	–
COc1ccccc1N=C1NC(=O)/C(=C/c2nc(C)cs2)S1	inactive	–
COc1cc(/C=C2\SC(=Nc3ccncc3)NC2=O)ccc1O	inactive	–
COc1ccccc1Nc1nc(O)c(/C=C2/C=c3ccccc3=N2)s1	inactive	–
O=C(Nc1ccccc1-c1nc2ccccc2[nH]c1=O)c1cccc(F)c1	inactive	–
COc1ccccc1N=C1NC(=O)/C(=C/c2ccc3c(c2)OCO3)S1	inactive	–
COc1ccccc1N=C1NC(=O)/C(=C/C2CCCCC2)S1	inactive	–
COc1cc(/C=C2\SC(N)=NC2=O)ccc1O	inactive	–
COc1ccccc1N=C1NC(=O)/C(=C/c2ccc(C#N)cc2)S1	inactive	–
COc1ccccc1N=C1NC(=O)/C(=C/c2ccc(C(C)C)cc2)S1	inactive	–
COc1ccccc1N=C1NC(=O)/C(=C/c2ccc(Cl)c(Cl)c2)S1	inactive	–
COc1cc(/C=C2\SC(=Nc3ccccc3F)NC2=O)ccc1O	inactive	–
COc1ccccc1N=C1NC(=O)/C(=C/c2ccc3c(c2)OC(F)(F)O3)S1	inactive	–

Structure (SMILES)	% substrate conversion (lower = inhibition)	IC50 [µM]
COc1cc(/C=C2/SC(=Nc3ccc(O)cc3)NC2=O)ccc1O	inactive	–
COc1cc(/C=C2\SC(=NC(C)C)NC2=O)ccc1O	inactive	–
COc1ccccc1N=C1NC(=O)/C(=C/c2ccc(F)cc2)S1	inactive	–
COc1ccc(N=C2NC(=O)/C(=C/c3ccc(O)c(OC)c3)S2)cc1	inactive	–
COc1ccccc1N=C1NC(=O)/C(=C/c2ccc(Cl)cc2)S1	inactive	–
COc1cc(/C=C2\SC(=Nc3ccccc3Cl)NC2=O)ccc1O	–	3.66
COc1ccccc1N=C1NC(=O)/C(=C/c2ccc3c(c2)OCCO3)S1	inactive	–
COc1ccccc1N=C1NC(=O)/C(=C/c2cccn2C)S1	inactive	–
COc1ccccc1Nc1nc(O)c(/C=c2/ccc3c(c2)C=CN=3)s1	inactive	–
COc1ccccc1N=C1NC(=O)/C(=C/c2ccc(OC)c(OC)c2)S1	inactive	–
COc1ccc(C(=O)Nc2ccccc2-c2nc3ccccc3[nH]c2=O)cc1	inactive	–
COc1ccccc1N=C1NC(=O)/C(=C/c2ccccn2)S1	inactive	–
COc1ccccc1N=C1NC(=O)/C(=C/c2ccc(OC(F)(F)F)cc2)S1	inactive	–
COc1ccccc1N=C1NC(=O)/C(=C/c2cc(C)on2)S1	inactive	–
COc1cc(/C=C2\SC(=NCc3ccccc3)NC2=O)ccc1O	–	2.9
COc1ccccc1N=C1NC(=O)/C(=C/c2ccccc2F)S1	inactive	–
O=C(Nc1ccccc1-c1nc2cc(F)c(F)cc2[nH]c1=O)c1cccs1	inactive	–
COc1ccc(-n2ncc3cnc(Nc4ccc(N5CCN(C)CC5)c(OC)c4)nc32)cc1	inactive	–
COc1cc(/C=C2\SC(=Nc3ccc(F)cc3)NC2=O)ccc1O	inactive	–
CC(C)c1ccc(NC(=O)c2cccs2)c(-c2nc3ccccc3[nH]c2=O)c1	inactive	–
O=C(Nc1ccc(OC(F)(F)F)cc1-c1nc2ccccc2[nH]c1=O)c1cccs1	inactive	–
COc1ccccc1N=C1NC(=O)/C(=C/c2cccc(Cl)c2)S1	inactive	–
COc1ccccc1N=C1NC(=O)/C(=C/C(C)C)S1	inactive	–
O=C(Nc1cc(Cl)ccc1-c1nc2ccccc2[nH]c1=O)c1cccs1	inactive	–

Structure (SMILES)	% substrate conversion (lower = inhibition)	IC50 [µM]
O=C(Nc1ccccc1-c1nc2ccccc2[nH]c1=O)c1cc2ccccc2s1	–	6.73
COc1ccccc1/C=C1\SC(=Nc2ccccc2OC)NC1=O	inactive	–
COc1ccccc1N=C1NC(=O)/C(=C/c2ccncc2)S1	inactive	–
O=C(Nc1ccc(F)cc1-c1nc2ccccc2[nH]c1=O)c1cccs1	inactive	–
COc1ccccc1N=C1NC(=O)/C(=C/c2ccc(C)cc2)S1	inactive	–
COc1ccccc1N=C1NC(=O)CS1	inactive	–
COc1ccccc1N=C1NC(=O)/C(=C/c2ccc(-c3cccnc3)cc2)S1	inactive	–
O=C(Nc1ccccc1-c1nc2ccccc2[nH]c1=O)c1ccncc1	inactive	–
COc1ccccc1N=C1NC(=O)/C(=C/c2cccc(F)c2)S1	inactive	–
O=C(Nc1cc(F)ccc1-c1nc2ccccc2[nH]c1=O)c1cccs1	inactive	–
COc1ccccc1N=C1NC(=O)/C(=C/c2cnn(C)c2)S1	inactive	–
Nc1ccccc1-c1nc2ccccc2[nH]c1=O	inactive	–
O=C(Nc1ccccc1-c1nc2ccccc2[nH]c1=O)c1cccnc1	inactive	–
O=C(Nc1ccccc1-c1nc2ccccc2[nH]c1=O)c1ccccn1	inactive	–
COc1ccccc1N=C1NC(=O)/C(=C/c2ccccc2Cl)S1	inactive	–
O=C(Nc1ccccc1-c1nc2ccccc2[nH]c1=O)c1cccs1	inactive	–
COc1ccccc1N=C1NC(=O)/C(=C/c2ccc(O)cc2)S1	inactive	–
COc1cc(/C=C2\SC(=Nc3ccc(Cl)cc3)NC2=O)ccc1O	inactive	–
COc1cc(/C=C2\SC(=Nc3cccc(F)c3)NC2=O)ccc1O	inactive	–
COc1ccccc1N=C1NC(=O)/C(=C/c2ccccc2)S1	inactive	–
COc1cc(/C=C2\SC(=Nc3ccccc3OC)NC2=O)ccc1F	inactive	–
COc1ccc(/C=C2\SC(=Nc3ccccc3OC)NC2=O)cc1	inactive	–
O=C(Nc1ccc(Cl)cc1-c1nc2ccccc2[nH]c1=O)c1cccs1	inactive	–
COc1ccccc1N=C1NC(=O)/C(=C/c2cccnc2)S1	inactive	–
